# Assay outcomes (PubChem)
# MrgX1 PAM: positive allosteric modulators of MrgX1, primary screen, HEK293 cells, Fluo-4 calcium flux; FDSS; stronger effect = higher value; B-score at 10 µM; AID 588675, 2011; 310,000 tested, 0.63% active;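 active = plate-corrected calcium response at least 3 library SD above typical, normal starting fluorescence, not activating the receptor alone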;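 note: compound read alongside a low EC10 to EC30 dose of BAM8-22 agonist; peak minus trough fluorescence over baseline measured at the second addition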
# Target sequence (Q96LB2 whole entry, looked up): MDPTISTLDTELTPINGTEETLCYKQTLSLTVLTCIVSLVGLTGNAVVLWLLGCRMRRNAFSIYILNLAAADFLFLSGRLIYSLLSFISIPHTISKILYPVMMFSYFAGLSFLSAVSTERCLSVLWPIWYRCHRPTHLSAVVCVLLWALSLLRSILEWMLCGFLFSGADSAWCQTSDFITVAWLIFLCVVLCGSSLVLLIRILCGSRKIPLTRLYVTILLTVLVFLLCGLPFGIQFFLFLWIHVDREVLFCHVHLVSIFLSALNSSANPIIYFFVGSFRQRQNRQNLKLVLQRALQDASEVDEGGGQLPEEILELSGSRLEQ
# RGS4 pot: RGS4 potentiators or activators, primary screen, cell-based, HEK293 M3R inducible RGS4, calcium flux; carbachol calcium flux Fluo4; stronger effect = lower value; 310,000 tested, 0.92% active; AID 463111, 2010; B-score at 10 µM;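 active = B-score of the integrated calcium signal more than 4 SD below the library mean, with starting fluorescence not abnormally high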;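 note: negative B-score means reduced calcium response which marks RGS4 activation or potentiation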
#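 test system = M3R-expressing HEK293 line, RGS4 induced by doxycycline | probe or stimulus = carbachol at ECmax as muscarinic agonist stimulus | timing = dye loading 30 min 37 °C, buffer rest 30 min RT | signal = calcium dye Fluo4 fluorescence | evaluation = B score from integrated fluorescence ratio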
# MrgX1 antagonist: antagonists of human MrgX1 receptor, primary screen, HEK293 cells, Fluo-4 calcium flux; Mas-related G-protein coupled receptor member X1 (Homo sapiens), Q96LB2; AID 588676, 2011; BAM8-22 antagonism; stronger effect = lower value; 310,000 tested, 1.3% active; B-score at 10 µM;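 active = calcium-response B-score plate-corrected more than 3 library SD below zero, starting fluorescence within 5 deviations, no agonist response on first addition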;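 note: peak minus trough fluorescence over baseline after final BAM8-22 challenge near maximal dose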
# RGS4 block: RGS4 inhibitors, primary screen, cell-based, HEK293 M3R inducible RGS4, calcium flux; 310,000 tested, 0.45% active; AID 463165, 2010; B-score at 10 µM; Fluo-4 calcium flux; stronger effect = higher value; triggered by carbachol at its EC20; Regulator of G-protein signaling 4 (Homo sapiens), P49798;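 active = B-score, a plate-corrected calcium signal, over three deviations above library mean, with baseline fluorescence within five deviations of library mean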;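 note: RGS4 expression induced by doxycycline in cells with stable M3 receptor; B-score is computed from the integrated fluorescence ratio over baseline after carbachol; higher B-score means a larger calcium signal and so more RGS4 inhibition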
# Target sequence (P49798 whole entry, looked up): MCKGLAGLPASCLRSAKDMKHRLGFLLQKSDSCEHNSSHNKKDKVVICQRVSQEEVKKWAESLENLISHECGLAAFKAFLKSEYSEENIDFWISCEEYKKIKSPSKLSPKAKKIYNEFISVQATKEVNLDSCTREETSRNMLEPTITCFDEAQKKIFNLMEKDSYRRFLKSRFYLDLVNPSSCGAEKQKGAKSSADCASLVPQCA
# Hep lipid drop: inhibitors of hepatocyte lipid droplet formation, primary screen, imaging, high-throughput imaging, BODIPY stain | AID 1656, 2009 | inhibition, % at 6.5 µM | 240,000 tested, 0.4% active | AML12 mouse hepatocytes, oleate lipid droplets;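 active = lipid droplet intensity inhibited by at least 50%, with more than 500 cells counted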
#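 Assay system: AML12 mouse liver cells | Compound: 6.5 µM single-point dosing | Schedule: Overnight exposure | Technique: Fluorescence imaging, 20x objective, two fields per well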
# MrgX1 ag: agonists of human MrgX1 receptor, primary screen, HEK293 cells, Fluo-4 calcium flux; 310,000 tested, 0.44% active; Mas-related G-protein coupled receptor member X1 (Homo sapiens), Q96LB2; B-score at 10 µM; Fluo-4 calcium fluorescence, agonist mode; stronger effect = higher value;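 active = calcium response B-score plate-corrected fluorescence ratio at least 3 library SD, with starting fluorescence B-score inside 5 SD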
#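 Assay system: stable human MrgX1 HEK293 cell line. Quantity: 15,000 cells per well. Schedule: cells plated overnight, dye loaded 0.5 h 37 °C, 0.5 h room temperature. Detection: Fluo-4 NW calcium-flux fluorescence, kinetic read. Read-out basis: peak-minus-minimum fluorescence over baseline, converted to B scores. Control set: positive and negative control wells on each plate.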
# RGS4 block valid: enhanced carbachol calcium response, M3R/RGS4 cells, RGS4 inhibitor project, cell-based, validation screen, HEK293 M3R/RGS4, calcium flux; carbachol calcium Fluo-4 fluorescence; carbachol added at its EC20; 0 = buffer wells, 100 = carbachol control; shares compounds with RGS4 block; AID 492999, 2010; calcium response, % at 10 µM; 1,700 tested, 65% active;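 active = duplicate-averaged calcium response above the buffer-only control mean plus 5 SD of those controls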;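 note: integrated fluorescence ratio F max minus min over baseline F0; higher response in RGS4-induced cells means RGS4 inhibition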
# M3R Ca ctr: carbachol calcium response in non-induced M3R cells, confirmation, counter-screen for RGS4 inhibitor project, cell-based, HEK293 M3R; carbachol calcium Fluo-4; submaximal (EC20) carbachol stimulus; buffer wells 0%, carbachol control wells 100%; activity (percent), % at 10 µM; shares compounds with RGS4 block; AID 493000, 2010; 1,900 tested, 20% active; call rule not given here;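 note: RGS4 induction absent so cells express M3R without RGS4; higher means more calcium signal and flags a non-specific hit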
# M3R basal Ca ctr: second counter-screen for RGS4 inhibitors: non-induced cells without carbachol; shares compounds with RGS4 block; HEK293 M3R/RGS4 non-induced, Fluo-4 calcium, no carbachol; normalised: buffer wells 0%, carbachol wells 100%; calcium response (agonist-mode artifact), % at 10 µM; 1,900 tested, 22% active;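 active = duplicate-averaged calcium rise in uninduced cells above buffer wells' mean plus 5 SD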
# Hits are given with their value; i = inactive; nt = no result given. Only some compounds are listed: those with a hit (about 3.8% of all), similar ones and a draw of the others.
SMILES,MrgX1 PAM,RGS4 pot,MrgX1 antagonist,RGS4 block,Hep lipid drop,MrgX1 ag,RGS4 block valid,M3R Ca ctr,M3R basal Ca ctr
Oc1ccc(Nc2nc(-c3ccc4ccccc4c3)cs2)cc1,i,i,i,41,i,i,84%,88%,i
Cc1ccc(C)c(-c2cc(C(=O)Nc3sc(C)c(C)c3C(N)=O)c3ccccc3n2)c1,i,i,i,i,nt,i,nt,i,7.0%
CC(C)N(CCCNC(=O)Cn1c(=O)c2cccn2c2ccccc21)Cc1ccccc1,i,i,i,i,i,i,i,i,i
O=C(O)c1cccc(NC(=O)c2ccc3c(c2)C(=O)N(C2CCCCC2)C3=O)c1,i,i,i,i,i,i,nt,nt,nt
CCOC(=O)[C@@H]1[C@H]2COc3cc(OC)ccc3[C@@H]2N2C(=O)N(c3ccc(Cl)cc3)C(=O)[C@@]12C,i,i,i,i,i,i,i,i,i
COc1cccc(/C=C2\C(=O)C(=O)c3ccccc32)c1,i,i,i,10.8,i,30.1,14.0%,i,10.5%
CCc1cccc(N(C)C(N)=Nc2cccc3ccccc23)c1,i,i,i,i,i,i,nt,nt,nt
O=C(c1ccco1)N1CCCN(Cc2cn[nH]c2-c2ccc(-c3ccccc3)cc2)CC1,i,i,i,4.94,i,i,10.5%,i,i
Cc1cccc(NC(=O)c2ccc(S(=O)(=O)N(C)C)cc2)c1,i,i,i,i,i,i,nt,nt,nt
O=C(OCc1ccc(F)cc1)c1ccc2c(c1)-c1ccccc1C2=O,i,i,i,i,nt,i,nt,nt,nt
CCCCC(C(=O)NC(C)(C)C)N(Cc1ccccc1Cl)C(=O)c1snc(C(N)=O)c1N (stereo not drawn),nt,i,nt,i,i,nt,nt,nt,nt
CC1CC(C)CN(CCCn2c(=S)[nH]c3ccccc3c2=O)C1 (stereo not drawn),i,i,i,13,i,i,92%,77%,11%
COc1cc(NC(=O)CSc2nnc(-c3ccncc3)o2)cc(OC)c1OC,i,i,i,i,i,i,nt,nt,nt
O=C(/C=C/c1cccnc1)c1ccc(O)cc1,i,i,i,5.2,i,i,15.0%,i,i
Cc1ccc(Nc2nc(N)c3ccccc3n2)cc1C,i,i,i,i,nt,i,i,i,i
CC1CCN(c2nc(N3CCCCC3)nc(N3CCCCC3)n2)CC1,i,i,i,8.69,i,i,43.5%,55.0%,i
Nc1nc(CN2CCN(Cc3ccccc3)CC2)nc(Nc2ccc3c(c2)OCCO3)n1,i,i,i,i,i,i,nt,nt,nt
C#CCn1c(=NC(=O)c2cc(-c3cccs3)nc3ccccc23)sc2cc(S(N)(=O)=O)ccc21,i,i,i,i,i,i,nt,nt,nt
CSc1nc(-c2ccccc2)nn1C(=O)c1ccco1,i,i,i,i,i,i,i,i,i
N#Cc1ccccc1S(=O)(=O)N1CCN(CC(O)COc2ccccc2F)CC1 (stereo not drawn),i,i,i,i,i,i,nt,nt,nt
Oc1ccc(-c2nc(-c3ccc(O)c(O)c3)cs2)cc1,i,i,i,i,nt,i,i,i,i
